Blank lines part the entries; values can stand above or below the substance they belong to. Ends that are not written are not given here.
Experiments:
[1] = molecular target: KRIT1 FERM domain (Homo sapiens, UniProt O00522); format: binding; conditions: GFP-KRIT1 F123 from HEK293 cell lysates, immunoblot
[2] = test system: zebrafish embryos; assay: Zebrafish dilated heart phenotype after San MO and cRNA coinjection; format: in vivo, Danio rerio (zebrafish); conditions: 1 ng MO injected alone at one-cell stage, scored at 48 hpf
[3] = test system: HUVEC; assay: Immunofluorescence localization of HA-KRIT1 at EC-cell junctions; format: cell-based, human; conditions: HA-tagged KRIT1 transfected HUVECs, 24 h, colocalization with VE-cadherin
Procedure, shortened: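 HUVECs in supplemented EC medium, nucleofected with HA-KRIT1 WT or L717,721A, plated on fibronectin-coated coverslips at ~90% confluence, grown 24 h; fixed 3.7% PFA 30 min, 0.2% Triton X-100 5 min, 10% goat serum block 1 h; mouse anti-HA plus rabbit anti-VE-cadherin 3 h RT, Alexa 488/568 secondaries 1 h; spinning-disk confocal, 40× oil, z-slices; ≥3 independent experiments.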

[4] = test system: HUVECs; assay: Myosin light chain phosphorylation; format: cell-based, human; conditions: siRNA-resistant KRIT1 coexpressed with anti-KRIT1 siRNA in HUVECs, immunoblot
Procedure, shortened: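 HUVECs were kept in supplemented EC medium and nucleofected with anti-KRIT1 siRNA, alone or together with cDNA for WT or L717,721A KRIT1. Phospho-myosin light chain was then assessed by immunoblotting.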

Sequence of KRIT1 FERM domain (O00522 420-734 limits assumed): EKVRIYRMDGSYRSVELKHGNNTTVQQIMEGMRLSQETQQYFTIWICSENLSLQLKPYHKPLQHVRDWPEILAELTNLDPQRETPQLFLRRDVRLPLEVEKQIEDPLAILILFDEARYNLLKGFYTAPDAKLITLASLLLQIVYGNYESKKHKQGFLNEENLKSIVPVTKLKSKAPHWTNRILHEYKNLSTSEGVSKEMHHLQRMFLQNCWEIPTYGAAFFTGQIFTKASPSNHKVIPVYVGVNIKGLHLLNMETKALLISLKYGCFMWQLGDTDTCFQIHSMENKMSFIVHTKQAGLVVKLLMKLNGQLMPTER

- KRIT1 binding [1]: no effect on KRIT1 binding
Substance: HEG1 C26 NAFA (SRHSCIFPGQYAPSAISDESRRRDYF; not fully specified)

Substance: 5′-TTGAAGTCTCACTTTTGTCTCCATG-3′ (morpholino, further chemistry not given here) [San MO]
- heart dilation, zebrafish embryos [2]: 95%

Substance: KRIT1: HA-tagged full-length wild-type human KRIT1 expressed in HUVECs
- localization at EC-cell junctions [3]: localized at EC–cell junctions
- effect on increased myosin light chain phosphorylation caused by KRIT1 silencing [4]: reversed this effect

Reference: article PMC3461514 (The Journal of Cell Biology, 2012)
